Screening data (PubChem)
SENP1 inh – blocks the human SENP1 SUMO protease catalytic domain; recombinant SENP1 catalytic domain, CyPet-SUMO1-YPet FRET cleavage; inhibition, % at 10 µM; 360,000 compounds, 0.21% hits; AID 624204;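 active = inhibition at least 30% at 10 µM, raw YFP signal under a set limit, fluorescence ratio 0.5 to 1.5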
Target sequence (Q9P0U3 419-644 limits assumed): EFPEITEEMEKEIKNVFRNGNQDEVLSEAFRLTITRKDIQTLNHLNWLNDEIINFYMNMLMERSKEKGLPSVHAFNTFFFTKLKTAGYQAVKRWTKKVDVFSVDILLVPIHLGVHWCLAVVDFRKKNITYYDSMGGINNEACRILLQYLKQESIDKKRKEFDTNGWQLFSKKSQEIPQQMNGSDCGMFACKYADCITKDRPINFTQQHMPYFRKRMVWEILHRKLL
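Material – human SENP1 catalytic domain · Input – SENP1 enzyme, 20 pM final · Compound dosing – single concentration of 10 µM compound, 0.5% DMSO final · Timing – enzyme reaction for 50 min at room temperature, dark · Measured by – FRET fluorescence in CFP and YFP emission channels · Control set – no-enzyme wells low, DMSO-plus-enzyme wells high control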
SENP8 block-1 – blocks the human protease SENP8 | Q96LD8 | purified SENP8, Z-RLRGG-aminoluciferin cleavage, luminescence | inhibition, % at 10 µM | 330,000 compounds, 1.2% hits | AID 2540; in the data active = inhibition above about 50%
Target sequence (Q96LD8 whole entry, looked up): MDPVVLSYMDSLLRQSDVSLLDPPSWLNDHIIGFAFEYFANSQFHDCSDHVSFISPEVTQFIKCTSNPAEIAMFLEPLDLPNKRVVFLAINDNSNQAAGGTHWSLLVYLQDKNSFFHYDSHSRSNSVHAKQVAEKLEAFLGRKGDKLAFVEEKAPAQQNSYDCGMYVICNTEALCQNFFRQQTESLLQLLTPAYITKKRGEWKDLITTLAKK
SENP7 block – blocks the human protease SENP7 | 330,000 compounds, 1.5% hits | Q9BQF6 | inhibition, % at 5 µM | recombinant SENP7, Z-RLRGG-aminoluciferin luminescence, 40 min;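 active = inhibition above about 50% at the single test dose, limit read from the data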
SENP6 inh – blocks the human protease SENP6; Recombinant SENP6 catalytic domain, aminoluciferin luminescence; inhibition, % at 10 µM; 330,000 compounds, 1.8% hits;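 active = inhibition above about 50% at the single tested dose, limit read from the data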
SENP8 block-2 – blocks human SENP8 cleavage of Nedd8 substrate | Q96LD8 | recombinant SENP8, Nedd8 substrate fluorescence | inhibition, % at 20 µM | 360,000 compounds, 0.64% hits | AID 602440; in the data active = inhibition mostly above about 40%, no sharp cut-off; inactive = mostly below about 27%
UCH37 DUB inh – blocks the human deubiquitinase UCH37 | AID 588478 | 330,000 compounds, 0.33% hits | purified proteasome/UCH37, Ub-AMC cleavage fluorescence | Q9Y5K5 | inhibition, % (no concentration beside the values);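 active = mean inhibition over replicate wells above about 20%, limit read from the data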
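Assay system: Proteasome-bound UCH37. Buffer or medium: pH 7.4 Tris-HCl (50 mM) with ovalbumin, ATP-MgCl2, DTT. Incubation: 30 min preincubation with enzyme, 25 min cleavage at room temperature. Measured by: fluorescence, ex 355 nm, em 460 nm. Read-out basis: percent inhibition. Control set: wells without proteasome as full block, compound-free enzyme plus substrate as uninhibited.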
SENP8 confirm – confirmation of human SENP8 protease inhibitors | shares compounds with SENP7 block | Recombinant SENP8, Z-RLRGG-aminoluciferin luminescence, 60 min | inhibition, % at 12.5 µM | 6,200 compounds, 40% hits | AID 488912;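 active = mean inhibition across replicates above about 50%, limit read from the data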
SENP6 conf – human SENP6 inhibition, confirmed; shares compounds with SENP7 block; recombinant SENP6, Z-RLRGG-aminoluciferin luminescence; inhibition, % at 12.5 µM; 6,200 compounds, 58% hits
SENP7 conf – human SENP7 inhibition, confirmed; recombinant SENP7, Z-RLRGG-aminoluciferin luminescence, 40 min; inhibition, % at 12.5 µM; 6,200 compounds, 69% hits; shares compounds with SENP7 block
Casp3 select – caspase-3 inhibition (SENP selectivity assay); shares compounds with SENP7 block; purified caspase-3, Z-DEVD-aminoluciferin luminescence, 60 min; inhibition, % at 12.5 µM; 6,200 compounds, 60% hits;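 active = mean inhibition above about 50%, limit read from the data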
Target sequence (P42574 28-227 limits assumed): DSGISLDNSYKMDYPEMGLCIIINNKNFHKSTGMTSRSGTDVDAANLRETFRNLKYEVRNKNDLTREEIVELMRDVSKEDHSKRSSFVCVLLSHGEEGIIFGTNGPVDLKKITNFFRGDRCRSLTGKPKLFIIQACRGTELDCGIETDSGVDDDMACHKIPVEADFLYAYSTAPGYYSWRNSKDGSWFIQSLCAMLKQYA
SENP luc ctr – counter-screen for SENP inhibitors: luminescence interference; 6,200 compounds, 39% hits; AID 488919; inhibition, % at 12.5 µM; shares compounds with SENP7 block; Pre-incubated SENP8/Z-RLRGG-aminoluciferin, luciferase luminescence interference;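 active = mean inhibition above about 50% when retested at one dose, limit read from the data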
Numbers stand for hits; . = inactive; / = not tested or not shown. The list is not random: actives were taken first. Their share in the collection is about 2.6%.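 Rule for the calls, unless noted: active = mean inhibition above about 50% in the one-dose retest (limit read from the data); inactive = the rest.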

SMILES	SENP1 inh	SENP8 block-1	SENP7 block	SENP6 inh	SENP8 block-2	UCH37 DUB inh	SENP8 confirm	SENP6 conf	SENP7 conf	Casp3 select	SENP luc ctr
O=C(NN=CCCc1ccccc1)c1ccco1	/	/	/	/	/	.	/	/	/	/	/
Cn1ccc(C(=O)NC(=S)Nc2ccc([N+](=O)[O-])cc2O)n1	.	55.5	53.6	71.7	.	.	74.5	72.4	93.1	75.4	78.3
O=C(COC(=O)c1cccc(N2C(=O)C3CC=CCC3C2=O)c1)c1ccccc1 (centres undefined)	.	.	.	.	.	.	/	/	/	/	/
O=C(Nc1ccc(CSc2ccccc2)cc1)c1ccccc1	.	.	59	.	.	.	.	.	.	.	.
N#CC(=NNc1cccc(C(F)(F)F)c1)C(=O)c1ccsc1	/	/	/	/	/	.	/	/	/	/	/
O=[N+]([O-])c1ccc2nc(-c3ccccc3)oc2c1	.	63.4	71.1	77.5	.	.	54.3	58.8	78.3	70.2	.
O=S(=O)(NN=Cc1ccc2c(c1)OCCO2)c1ccccc1	/	/	/	/	/	.	/	/	/	/	/
Cn1cc(Cl)c(C(=O)OCC(=O)Nc2cccc(Cl)c2)n1	.	.	.	51	.	.	.	.	.	.	.
COc1ccc(C2C(C(=O)OC(C)C)=C(C)N=c3sc(=Cc4cccs4)c(=O)n32)cc1 (centres undefined)	/	/	/	/	/	.	/	/	/	/	/
CCc1cc2c(=O)c(-c3ccc4c(c3)OCCO4)coc2cc1OC(=O)c1ccco1	.	.	73	.	.	.	.	.	.	.	.
COc1ccc(/C=N/Nc2cc(N3CCCC3)nc(N3CCCC3)n2)cc1	.	.	.	52	.	/	.	51	.	.	.
NC(=O)c1ccccc1N/C=C/C(=O)c1ccccc1	.	87.8	90.7	94.1	.	.	86.6	95.1	101.8	96.3	80.9
COc1ccc2c(c1)CC/C(=C/c1ccco1)C2=O	.	82.8	.	90.6	.	.	96.3	97.0	101.5	91.5	93.7
C=CCc1c(C)nc(C)nc1NN=Cc1ccc(N(C)C)cc1	/	/	/	/	/	.	/	/	/	/	/
O=C1CCCc2nc(N3CCc4ccccc43)ncc21	.	78	89	91	.	.	.	.	.	.	.
O=C(N/N=C/c1ccc(O)c([N+](=O)[O-])c1)c1ccncc1	.	.	.	57	.	/	.	.	66	79	.
O=C(N/N=C/c1ccc([N+](=O)[O-])s1)c1ccncc1	.	.	.	58	.	/	.	.	.	.	.
O=C1/C(=C/c2ccco2)CCc2ccccc21	.	74.7	.	87.4	.	.	96.8	99.3	102.4	96.4	93.8
Cc1nc(NS(=O)(=O)c2ccccc2)sc1NC(=O)OC(C)C	.	.	98.3	.	.	.	.	.	.	.	.
COc1ccc(C(=O)Nc2nc3ccc4nc(C)sc4c3s2)cc1	.	.	.	.	.	.	/	/	/	/	/
COc1ccc(C(=O)NNC(=O)c2ccccn2)cc1	.	97	100	99	.	.	98	99	102	98	98
O=C(Nc1cccc([N+](=O)[O-])c1)c1ccc(CSc2ccccc2)cc1	.	.	.	.	.	.	/	/	/	/	/
O=C(NN=Cc1cccc2ccccc12)c1cc2ccccc2o1	/	/	/	/	/	.	/	/	/	/	/
CCCCn1c(NC(C)=O)c(C#N)c2nc3ccccc3nc21	.	.	66	97	.	.	.	.	.	.	.
COc1ccc(C(=O)Nc2nc3c(s2)Cc2cc(OC)ccc2-3)cc1	.	90	93	82	.	.	.	68	50	.	.
SMILES	SENP1 inh	SENP8 block-1	SENP7 block	SENP6 inh	SENP8 block-2	UCH37 DUB inh	SENP8 confirm	SENP6 conf	SENP7 conf	Casp3 select	SENP luc ctr
COc1cccc(C(=O)Nc2ccc(N3CCN(Cc4ccccc4)CC3)cc2)c1	.	.	.	.	.	.	/	/	/	/	/
Cc1onc(-c2ccc(Cl)cc2Cl)c1-c1csc(NN=Cc2ccccc2Cl)n1	/	/	/	/	/	.	/	/	/	/	/
Cc1ccc(NC(=O)c2scc3c2CCCC3)cc1	.	.	85	91	.	.	.	.	.	.	.
Clc1ccc2nc(N3CCCCC3)sc2c1	.	88.4	89.6	97.0	.	.	77.7	84.0	89.3	82.1	.
CC1=NN(C(N)=S)C(=O)C1N=Nc1ccccc1O (centres undefined)	.	.	.	.	.	.	/	/	/	/	/
N/C(=N\OC(=O)c1cccc(Cl)c1)c1ccccn1	.	87	94	92	.	.	90	90	100	95	.
O=C(Nc1ccccc1)NN1CC(=O)N(c2ccc(Cl)cc2)CC1=O	.	.	.	.	.	.	/	/	/	/	/
C=CCn1c(NC(=O)c2ccccc2Cl)c(C#N)c2nc3ccccc3nc21	.	97	.	94	.	.	.	73	66	.	.
CC(=O)Oc1ccc2c(=O)c(-c3nc4ccccc4s3)coc2c1	.	94	99	98	.	.	.	.	.	72	51
Cc1cc(C)n(CC(=O)NN=Cc2cccs2)n1	/	/	/	/	/	.	/	/	/	/	/
N#C/C(=C(/O)c1cccc(F)c1)c1nc2ccccc2s1	.	76.8	56.2	91.1	.	.	57.9	58.8	71.7	76.9	.
N=C1/C(=C/c2cccs2)C(=O)N=C2SN=C(SCc3ccccc3)N12	.	.	.	66	.	.	.	59	.	.	.
Cc1nc2ccccc2n1CC(=O)NN=Cc1ccccn1	/	/	/	/	/	.	/	/	/	/	/
CC(=NNC1=NCCN1)c1ccccc1	/	/	/	/	/	.	/	/	/	/	/
COc1cc(C=NNc2snc(SC)c2C#N)ccc1O	/	/	/	/	/	.	/	/	/	/	/
C=CCn1c(CCCNC(=O)C(C)(C)C)nc2ccccc21	.	.	.	.	.	.	/	/	/	/	/
CCOC(=O)c1cc2cc3ccccc3cc2[nH]1	.	.	.	54	.	.	.	.	.	.	.
COc1ccc(-c2nc(NC(=O)c3ccccc3)sc2-c2ccc([N+](=O)[O-])cc2)cc1	.	.	.	.	.	.	/	/	/	/	/
COc1cc(-c2cc(=O)c3ccccc3o2)ccc1O	.	.	.	.	.	.	/	/	/	/	/
O=C(Nc1ccc2c(c1)OCCO2)c1ccc(Br)o1	.	55	74	77	.	.	77	70	91	85	74
COc1ccc(CNC(=S)NN=C(C)c2ccc(OC)cc2)cc1	/	/	/	/	/	.	/	/	/	/	/
COc1ccc(C=NNc2cc(N3CCCC3)nc(N3CCCC3)n2)cc1	/	/	/	/	/	.	/	/	/	/	/
CCn1c(C)nc2cc(-c3nc4n(n3)Cc3ccccc3-4)ccc21	.	96.4	100.5	95.5	.	.	99.2	99.8	103.0	98.6	86.1
